Assay results gathered from unrelated publications.
Protocols differ between the studies behind these lines.
Observed: DPPH scavenging

The IC50 of `COc1cc(C=CC(=O)CC(c2ccc([N+](=O)[O-])cc2)n2ccnc2)ccc1O` (stereo not shown) is reported as 26.9 µg/mL.
`Cc1cc(C(C)(C)C)c(O)c(C(C)(C)C)c1` gave an IC50 of 25.9 µg/mL (absorbance).
`O=C(Cc1c[nH]c2ccccc12)Nc1ccccc1` has an IC50 of 2360 nM.
`COc1ccc(-c2nc3cc(Cl)ccc3[nH]2)cc1OCc1ccccc1` gave an IC50 of 2760 nM (absorbance).
`COc1cc(C(CC(N)=O)NCCc2ccc(O)c(O)c2)ccc1O` (stereo not shown) has an IC50 of 80.2 µg/mL.
With `COc1cc(NC(=O)Cc2c[nH]c3ccccc23)ccc1C` the IC50 was 1530 nM.
`O=C1O[C@H]([C@@H](O)CO)C(O)=C1O` has an IC50 of 141000 nM (absorbance).
`O=C(OC[C@H]1O[C@@H](OC(=O)c2cc(O)c(O)c(O)c2)[C@H](OC(=O)c2cc(O)c(O)c(O)c2)[C@@H](OC(=O)c2cc(O)c(O)c(O)c2)[C@@H]1O)c1cc(O)c(O)c(O)c1` has an IC50 of 11900 nM (absorbance).
The IC50 of `O=C1O[C@H]([C@@H](O)CO)C(O)=C1O` is reported as 4.8 µg/mL.
`COc1cc(C(CC(=O)c2ccc(Cl)cc2)NCCc2ccc(O)c(O)c2)ccc1O` (stereo not shown) has an IC50 of 15.3 µg/mL.
The IC50 of `COC(=O)c1cc(O)c(O)c(O)c1` is reported as 35000 nM (absorbance).
With `O=C(Cc1c[nH]c2ccccc12)Nc1ccc(F)cc1F` the IC50 was 1710 nM.
The IC50 of `O=c1c(O[C@@H]2O[C@H](CO)[C@@H](O)[C@H](O)[C@H]2O)c(-c2ccc(O)c(O)c2)oc2cc(O)cc(O)c12` is reported as 90500 nM (absorbance).
`COc1ccc(-c2nc3ccccc3[nH]2)cc1OCc1ccccc1` gave an IC50 of 1480 nM (absorbance).
The IC50 of `CCCCOc1ccc(NC(=O)Cc2c[nH]c3ccccc23)cc1` is reported as 2420 nM.
`COc1ccc(-c2nc3cc(C)c(C)cc3[nH]2)cc1OCc1ccccc1` has an IC50 of 1820 nM (absorbance).
With `O=C(Cc1c[nH]c2ccccc12)Nc1cccc(F)c1` the IC50 was 1530 nM.
With `COc1cc(-c2oc3cc(O)cc(O)c3c(=O)c2O[C@@H]2O[C@H](CO)[C@@H](O)[C@H](O)[C@H]2O)ccc1O` the IC50 was > 500000 nM (absorbance).
`CCCCCCCCOc1ccc(NC(=O)Cc2c[nH]c3ccccc23)cc1` has an IC50 of 2450 nM.
`COc1cc(C=Cc2cc(-c3ccccc3)nc(O)n2)ccc1O` has an IC50 of 24 µg/mL.
With `COc1ccc(OC)c(NC(=O)Cc2c[nH]c3ccccc23)c1` the IC50 was 2000 nM.
`COc1cc(C(CC(=O)c2ccc(Br)cc2)NCCc2ccc(O)c(O)c2)ccc1O` (stereo not shown) has an IC50 of 15.2 µg/mL.
